Series [1] deals with Leishmania donovani. Kind of series: Antileishmanial activity against Leishmania donovani MHOM/IN/80/DD8 amastigote forms harboring luciferase gene infected in mouse J774 cells after 72 hrs by Steady-Glo reagent based luminescence assay. It is filed as functional, cell-based. The note with it: MHOM/IN/80/DD8, J774, 72 h.
For series [2], the system named is Leishmania donovani. The series can be described thus: Antileishmanial activity against Leishmania donovani amastigote forms infected in Balb/c mouse assessed as inhibition of parasitic burden in liver at 100 mg/kg, ip administered for 5 consecutive days measured on day 7 post last treatment by Giemsa staining based assay relative to control. The format is functional. The note with it: 168 h.

In series [3] the test system is Mus musculus. The series can be described thus: Increase in IL-12 level in Balb/c mouse splenocytes infected with Leishmania donovani amastigote forms at 25 mg/kg, ip co-treated with 5 mg/kg, po miltefosine administered for 5 consecutive days measured on day 7 post last treatment by sandwich ELISA relative to control. The format is functional. The gist of the method: (§1)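 Splenocytes (2×10^6) from treated infected BALB/c mice taken on day 4 or 7 post-treatment. Cultured in phenol-red-free RPMI 1640 with 5 μg/mL soluble L. donovani antigen for 72 h at 37 °C, 5% CO2. Supernatant cytokines measured by sandwich ELISA against a standard curve. Mean ± SD, n = 5 mice per group, three independent experiments.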

The nature of series [4]: Apparent volume of distribution in Swiss mouse at 50 mg/kg, po by LC-MS/MS analysis. It is filed as ADME, organism-based. The note with it: in vivo.
Series [5] deals with Leishmania donovani. The series can be described thus: Antileishmanial activity against Leishmania donovani amastigote forms infected in Balb/c mouse assessed as inhibition of parasitic burden in spleen at 200 mg/kg, ip administered for 5 consecutive days measured on day 7 post last treatment by Giemsa staining based assay relative to control. The format is functional. The note with it: Leishmania donovani, ip, 168 h.

The subject of series [6] is Leishmania donovani. The series can be described thus: Antileishmanial activity against Leishmania donovani amastigote forms infected in Balb/c mouse assessed as inhibition of parasitic burden in liver at 25 mg/kg, ip co-treated with 5 mg/kg, po miltefosine administered for 5 consecutive days measured on day 4 and 7 post last treatment by Giemsa staining based assay relative to control. It is filed as functional. In outline:
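Combination study with seven groups of 5 infected BALB/c mice, including vehicle (8% DMSO i.p.), infected untreated and miltefosine-alone groups. Treatment daily for 5 days, test compound i.p. and miltefosine orally. Mice killed on days 4 and 7 post-treatment; liver and spleen parasite load counted on Giemsa-stained stamp smears and expressed as LDU relative to infected untreated mice. Mean ± SD, n = 5, three independent experiments.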

For a further series, the system named is Liver. The series can be described thus: Intrinsic clearance in mouse liver S9 fractions assessed per mg protein at 1 mM in presence of NADPH by HPLC method. The format is ADME. To be noted: s9, 1000 µM.
A short description of series [7]: Selectivity index, ratio of CC50 for African green monkey Vero cells to IC50 for Leishmania donovani MHOM/IN/80/DD8 amastigote forms infected in mouse J774 cells. The format is toxicity, cell-based. To be noted: read-out: Ratio CC50/IC50. The gist of the method: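 CC50: Vero or J774 cells (1×10^5/well) exposed 72 h to seven two-fold dilutions, 500–7.81 μM; MTT 2 h at 37 °C, formazan in DMSO read at 540 nm. IC50: luciferase-expressing Dd8 amastigotes in J774 macrophages (1:8), 72 h, luminescence, four-parameter Hill fit. SI = CC50/IC50, IC50 mean of three experiments.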

Series [8] relates to Leishmania donovani. Kind of series: Antileishmanial activity against Leishmania donovani amastigote forms infected in Balb/c mouse assessed as inhibition of parasitic burden in liver at 50 mg/kg, ip administered for 5 consecutive days measured on day 7 post last treatment by Giemsa staining based assay relative to control. To be noted: 168 h. It is filed as functional.
Series [9] concerns Leishmania donovani. Kind of series: Antileishmanial activity against Leishmania donovani amastigote forms infected in Balb/c mouse assessed as inhibition of parasitic burden in spleen at 100 mg/kg, ip administered for 5 consecutive days measured on day 7 post last treatment by Giemsa staining based assay relative to control. The format is functional. To be noted: 168 h.
Series [10] has as its system Leishmania donovani. Kind of series: Antileishmanial activity against Leishmania donovani amastigote forms infected in Balb/c mouse assessed as inhibition of parasitic burden in liver at 200 mg/kg, ip administered for 5 consecutive days measured on day 7 post last treatment by Giemsa staining based assay relative to control. The note with it: Leishmania donovani, ip, 168 h. The format is functional.

Series [11] in a line: Stability in pH 1.2 simulated gastric fluid at 5 ug/ml after 120 mins by HPLC method. The gist of the method:
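Incubated in simulated gastric fluid (pH 1.2) or simulated intestinal fluid (pH 6.5); percentage remaining intact determined after 120 min.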

Series [12] concerns Leishmania donovani. The series can be described thus: Antileishmanial activity against Leishmania donovani MHOM/IN/80/DD8 promastigote forms harboring luciferase gene at 7.19 uM up to 72 hrs by MTT assay relative to control. The format is functional. To be noted: MHOM/IN/80/DD8, 72 h.
In series [13] the test system is Leishmania donovani. Kind of series: Induction of apoptosis in Leishmania donovani MHOM/IN/80/DD8 promastigote forms assessed as DNA fragmentation at 50 uM after 48 hrs by propidium iodide staining based TUNEL assay. The format is functional. In outline:
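DNA fragmentation detected by TUNEL under fluorescence and phase-contrast microscopy, with counts of TUNEL-positive cells; three independent experiments.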

Series [14] has as its system Mus musculus. Kind of series: Increase in IL-12 level in Balb/c mouse splenocytes infected with Leishmania donovani amastigote forms at 25 mg/kg, ip co-treated with 5 mg/kg, po miltefosine administered for 5 consecutive days measured on day 4 post last treatment by sandwich ELISA relative to control. It is filed as functional. The gist of the method:
as §1

Series [15] has as its system Leishmania donovani. Kind of series: Antileishmanial activity against Leishmania donovani MHOM/IN/80/DD8 promastigote forms harboring luciferase gene at 50 uM up to 72 hrs by MTT assay relative to control. The note with it: MHOM/IN/80/DD8, 72 h. It is filed as functional.
Series [16] is described as follows: AUC (0 to infinity) in Swiss mouse at 50 mg/kg, po by LC-MS/MS analysis. Further details: dose 50 mg/kg, route oral, time infinity. To be noted: in vivo. It is filed as ADME, organism-based.
For series [17], the system named is Leishmania donovani. Kind of series: Antileishmanial activity against Leishmania donovani MHOM/IN/80/DD8 promastigote forms harboring luciferase gene after 72 hrs by Steady-Glo reagent based luminescence assay. The format is functional. The note with it: MHOM/IN/80/DD8, 72 h. In outline: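 Exponential-phase Dd8-Luc promastigotes at 1×10^6/mL in M199 with 10% FBS, 24 °C, given 50 and 25 µM for 72 h. Vehicle 0.1% DMSO. Steady-Glo added 1:1, luminescence (RLU) read. IC50 from four-parameter Hill regression, derived only where inhibition exceeded 90%. Means of at least three independent experiments.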

A short description of series [18]: Tmax in Swiss mouse at 50 mg/kg, po by LC-MS/MS analysis. It is filed as ADME, organism-based. The note with it: in vivo.
Series [19] is described as follows: Cytotoxicity against mouse J774 cells assessed as cell viability […] after 72 hrs by MTT assay relative to control. The note with it: read-out: Activity. It is filed as cell-based. The gist of the method:
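Vero and J774 cells seeded at 1×10^5 per well for 24 h, then exposed 72 h to seven two-fold dilutions from 500 to 7.81 μM. MTT solution (5 mg/mL stock) added for 2 h at 37 °C, formazan dissolved in DMSO and read at 540 nm. CC50 derived by the Huber and Koella method.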

Series [20] relates to Mus musculus. The series can be described thus: Decrease in TGFbeta level in Balb/c mouse splenocytes infected with Leishmania donovani amastigote forms at 25 mg/kg, ip co-treated with 5 mg/kg, po miltefosine administered for 5 consecutive days measured on day 4 post last treatment by sandwich ELISA relative to control. It is filed as functional. In outline:
as §1

pIC50: −log10 of the molar value. Activity calls are given as the source filed them. The calls are words filed in the database; no cut-off is given here.

On to `COc1ccc(C2C3=C(CCC3=O)Nc3c2c(-c2c[nH]c4ccccc24)nn3-c2ccc(Cl)c(Cl)c2)cc1OC` (stereo unspecified), for which the pIC50 in the series with Leishmania donovani [1] was 5.39; in the series on Leishmania donovani [17], 5.14. Further, the inhibition in vivo at 100 mg/kg with Leishmania donovani [2] is 92.7%; in the series with Leishmania donovani [9] it was 90%. In addition, the “fold change (FC)” value in the series on Mus musculus [3] is reported as 11.3; in the series with Mus musculus [14], 12.7. Also, the Vd/F in [4] was 19.6 L/kg. The inhibition in vivo at 200 mg/kg is 90% with Leishmania donovani [5] and 93% with Leishmania donovani [10]. Moreover, the “inhibition (INH)” value is given as over 92% with Leishmania donovani [6] and 88% in the series with Mus musculus [20]. Also, the CLH with Liver came to 27.47 µL/min. For the same molecule, in series [7], the selectivity ratio turned out to be 108. Further, the inhibition in vivo at 50 mg/kg in the series with Leishmania donovani [8] is over 93%. Further, the Stability in series [11] was 85%. Besides, in the series on Leishmania donovani [12], the inhibition at 7.19 µM is over 95%. Also, the result with Leishmania donovani [13] was Active. The same molecule returned an inhibition at 50 µM in the series with Leishmania donovani [15] of over 95%. This molecule also returned an AUC(0-inf) in series [16] of 31.7 µM·h. In series [18], the Tmax is 1.75 h. In series [19], the viability at 72 h was over 95%.

The values are drawn from ChEMBL document CHEMBL3992522, “Antileishmanial Activity of Pyrazolopyridine Derivatives and Their Potential as an Adjunct Therapy with Miltefosine” (J Med Chem, 2017).
